In ChEMBL document CHEMBL4007470, “Discovery of a 2'-fluoro-2'-C-methyl C-nucleotide HCV polymerase inhibitor and a phosphoramidate prodrug with favorable properties” (Bioorg Med Chem Lett, 2017):

Key:
Hepatitis C virus [1] = test: Antiviral activity against HCV genotype 1b infected in human HuH7 cells by luciferase reporter gene assay; format: functional, cell-based, Hepacivirus hominis; conditions: Hepatitis C virus, genotype 1b, Huh-7
Procedure, shortened: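 Luciferase-reporter genotype 1b subgenomic replicon in Huh-7 cells; EC50 is concentration giving 50% inhibition. Values are averages of at least three repeats.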

Hepatitis C virus [2] = test: Antiviral activity against HCV genotype 4a infected in human HuH7 cells by luciferase reporter gene assay; format: functional, cell-based, Hepacivirus hominis; conditions: Hepatitis C virus, genotype 4a, Huh-7
Hepatitis C virus [3] = test: Antiviral activity against HCV genotype 1a infected in human HuH7 cells by luciferase reporter gene assay; format: functional, cell-based, Hepacivirus hominis, subtype 1a; conditions: Hepatitis C virus, subtype 1a, Huh-7
[4] = Half life in human plasma at 2 uM by LC-MS/MS analysis; format: ADME, cell-free
Procedure, shortened: (§1)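 Compound at 2 μM incubated in plasma at 37 °C for up to 4 h. Aliquots quenched with 9 volumes of acetonitrile containing internal standard, then centrifuged. Supernatant analysed by LC-MS/MS.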

[5] = Half life in hamster intestinal S9 fractions at 2 uM by LC-MS/MS analysis; format: ADME, Intestine; conditions: cricetinae, intestinal S9 fractions
[6] = Hepatic extraction in human liver S9 fractions at 2 uM by LC-MS/MS analysis; format: ADME; conditions: liver S9 fractions, read-out: ERH
Procedure, shortened: (§2)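 Compound at 2 μM incubated with S9 fractions at 37 °C for 90 min with NADPH and UDPGA. Quenched with aqueous acetonitrile/methanol containing internal standard and analysed by LC-MS/MS. Half-life from an exponential fit assuming first-order kinetics. Hepatic extraction predicted from half-life using the well-stirred model.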

[7] = Half life in hamster plasma at 2 uM by LC-MS/MS analysis; format: ADME, cell-free; conditions: cricetinae; procedure, shortened: as §1
[8] = Half life in human intestinal S9 fractions at 2 uM by LC-MS/MS analysis; format: ADME, Intestine; procedure, shortened: as §2
[9] = Hepatic extraction in hamster liver S9 fractions at 2 uM by LC-MS/MS analysis; format: ADME; conditions: cricetinae, liver S9 fractions; read-out: ERH; procedure, shortened: as §2

| Compound | EC50 (Hepatitis C virus [1]) [µM] | EC50 (Hepatitis C virus [2]) [µM] | EC50 (Hepatitis C virus [3]) [µM] | half-life at 2 µM [4] [h] | half-life at 2 µM [5] [h] | hepatic extraction ratio at 2 µM [6] | half-life at 2 µM [7] [h] | half-life at 2 µM [8] [h] | hepatic extraction ratio at 2 µM [9] |
| --- | --- | --- | --- | --- | --- | --- | --- | --- | --- |
| CCOC(=O)[C@H](CCCCN)NP(=O)(OC[C@H]1O[C@@H](c2cnc3c(N)ncnn23)[C@](C)(F)[C@@H]1O)Oc1ccccc1 (stereo not given in full) | > 88 | 62.5 | > 88 | – | – | – | – | – | – |
| CC[C@@H](C)OC(=O)[C@@H](C)NP(=O)(OC[C@H]1O[C@@H](c2cnc3c(N)ncnn23)[C@](C)(F)[C@@H]1O)Oc1ccccc1 (stereo not given in full) | > 88 | > 88 | > 88 | – | – | – | – | – | – |
| CC(C)OC(=O)[C@@H](C)NP(=O)(OC[C@H]1O[C@@H](c2cnc3c(N)ncnn23)[C@](C)(F)[C@@H]1O)Oc1ccccc1 (stereo not given in full) | > 88 | 58.1 | > 88 | 6.33 | 6.92 | 0.17 | 11.2 | > 13.2 | 0.85 |
| CC(C)OC(=O)[C@@H](NP(=O)(OC[C@H]1O[C@@H](c2cnc3c(N)ncnn23)[C@](C)(F)[C@@H]1O)Oc1ccccc1)C(C)C (stereo not given in full) | > 88 | > 88 | > 88 | – | – | – | – | – | – |
| CCOC(=O)[C@H](CCCCNC(C)=O)NP(=O)(OC[C@H]1O[C@@H](c2cnc3c(N)ncnn23)[C@](C)(F)[C@@H]1O)Oc1ccccc1 (stereo not given in full) | > 88 | 86.2 | 60.5 | – | – | – | – | – | – |
| CC[C@H](C)OC(=O)C(C)(C)NP(=O)(OC[C@H]1O[C@@H](c2cnc3c(N)ncnn23)[C@](C)(F)[C@@H]1O)Oc1ccccc1 (stereo not given in full) | > 88 | 3.6 | 36 | – | – | – | – | – | – |
| CCOC(=O)[C@@H](C)NP(=O)(OC[C@H]1O[C@@H](c2cnc3c(N)ncnn23)[C@](C)(F)[C@@H]1O)Oc1ccccc1 (stereo not given in full) | 26.4 | 5.7 | 14.7 | 11.4 | 3.2 | 0.28 | 5.27 | > 13.2 | 0.84 |
| CC[C@@H](C)OC(=O)C(C)(C)NP(=O)(OC[C@H]1O[C@@H](c2cnc3c(N)ncnn23)[C@](C)(F)[C@@H]1O)Oc1ccccc1 (stereo not given in full) | > 88 | 1.1 | 28.7 | – | – | – | – | – | – |
| CC(C)OC(=O)C1(NP(=O)(OC[C@H]2O[C@@H](c3cnc4c(N)ncnn34)[C@](C)(F)[C@@H]2O)Oc2ccccc2)CCOCC1 (stereo not given in full) | 29.1 | 7 | 14.4 | – | – | – | – | – | – |

The next molecules have a lower EC50 (Hepatitis C virus [1]) than those just listed; values first:

| EC50 (Hepatitis C virus [1]) [µM] | EC50 (Hepatitis C virus [2]) [µM] | EC50 (Hepatitis C virus [3]) [µM] | Compound | half-life at 2 µM [4] [h] | half-life at 2 µM [5] [h] | hepatic extraction ratio at 2 µM [6] | half-life at 2 µM [7] [h] | half-life at 2 µM [8] [h] | hepatic extraction ratio at 2 µM [9] |
| --- | --- | --- | --- | --- | --- | --- | --- | --- | --- |
| 16.1 | 2.1 | 18.8 | CC[C@H](C)OC(=O)C1(NP(=O)(OC[C@H]2O[C@@H](c3cnc4c(N)ncnn34)[C@](C)(F)[C@@H]2O)Oc2ccccc2)CCC1 (stereo not given in full) | – | – | – | – | – | – |
| 5.6 | 2 | 2.6 | CC[C@H](NP(=O)(OC[C@H]1O[C@@H](c2cnc3c(N)ncnn23)[C@](C)(F)[C@@H]1O)Oc1ccccc1)C(=O)OC(C)C (stereo not given in full) | – | – | – | – | – | – |
| 7.3 | 2.1 | 7.9 | CC[C@H](C)OC(=O)[C@@H](C)NP(=O)(OC[C@H]1O[C@@H](c2cnc3c(N)ncnn23)[C@](C)(F)[C@@H]1O)Oc1ccccc1 (stereo not given in full) | – | – | – | – | – | – |
| 6.1 | 1.5 | 3.4 | COCCOC(=O)C1(NP(=O)(OC[C@H]2O[C@@H](c3cnc4c(N)ncnn34)[C@](C)(F)[C@@H]2O)Oc2ccccc2)CCC1 (stereo not given in full) | – | – | – | – | – | – |
| 3.4 | 0.83 | 1.2 | CCOC(=O)CC[C@H](NP(=O)(OC[C@H]1O[C@@H](c2cnc3c(N)ncnn23)[C@](C)(F)[C@@H]1O)Oc1ccccc1)C(=O)OCC (stereo not given in full) | – | – | – | – | – | – |
| 0.56 | 0.37 | 0.53 | CC[C@@H](C)OC(=O)[C@H](C)NP(=O)(OC[C@H]1O[C@@H](c2cnc3c(N)ncnn23)[C@](C)(F)[C@@H]1O)Oc1ccccc1 (stereo not given in full) | – | – | – | – | – | – |
| 6.2 | 0.82 | 4.3 | COCCOC(=O)C(C)(C)NP(=O)(OC[C@H]1O[C@@H](c2cnc3c(N)ncnn23)[C@](C)(F)[C@@H]1O)Oc1ccccc1 (stereo not given in full) | – | – | – | – | – | – |
